Results from different studies.
Lines come from different studies, so protocols differ.

| SMILES | host | sample | route | dose | time | notes | concentration |
| --- | --- | --- | --- | --- | --- | --- | --- |
| CC(C)(C)c1cc(NC(=O)Nc2ccc(Oc3ccnc4[nH]c(=O)cnc34)cc2F)n(-c2ccccc2)n1 | BALB/c mouse | plasma | oral | 10 mg/kg/day | 24 h |  | ~1000 nM |
| CC(C)(Nc1nc(-c2ccccn2)nc2ccccc12)c1ccccn1 | female BALB/c mouse | plasma | oral | 50 mg/kg | 24 h |  | 79 ng/mL |
| O=S(=O)(c1cccc(C(F)(F)F)n1)N1CCc2ccc(OCc3c(F)cccc3Cl)cc21 | mouse | plasma | intraperitoneal | 10 mg/kg | 2 h |  | 290 nM |
| Cc1c2ccnc(C(=O)N[C@H](C)CN(C)C)c2cc2c3cc(O)ccc3n(C)c12 | male C57BL/6 mouse | plasma | intraperitoneal | 10 mg/kg | 2 h | single dose | 80 nM |
| O=c1cc(-c2ccccc2)oc2c(O)c(O)ccc12 | male CD-1 mouse | plasma | oral | 50 mg/kg | 4 h |  | 24 ng/mL |
| O=c1nc(N2CCN(CC3CCCCC3)CC2)sc2c([N+](=O)[O-])cc(C(F)(F)F)cc12 | CD-1 mouse | lung | intravenous | 10 mg/kg | 24 h |  | 15 ng/mL |
| c1ccc(-c2nc(N3CCC(c4ccccn4)C3)c3ccccc3n2)nc1 (centres unmarked) | female BALB/c mouse | plasma | oral | 50 mg/kg | 8 h |  | 19.6 ng/mL |
| CC(C)Cc1nn(C)c(=O)c2c(SCCCO)n(Cc3cccc4ccccc34)cc12 | mouse | plasma | intraperitoneal | 20 mg/kg | 7 days | single dose | 0 nM |
| O=S(=O)(c1cccc(C(F)(F)F)c1)N1c2cc(OCc3c(Cl)cncc3Cl)ccc2CC1C(F)(F)F (centres unmarked) | mouse | plasma | intraperitoneal | 10 mg/kg | 4 h |  | 160 nM |
| O=C(O)C1CCN(c2ncc(-c3ccc4c(c3)OCCCO4)s2)CC1 | male Swiss mouse | plasma | oral | 30 mg/kg | 12 h | single dose | 1640 ng/mL |
| O=S(=O)(c1ccc(-c2ccc3nccc(Nc4ccncn4)c3c2)cc1)N1CCOCC1 | female BALB/c mouse | plasma | intraperitoneal | 10 mg/kg | 1 h |  | 1290 ng/mL |
| COc1cc(F)c([C@@H]2CNC(=O)[C@H]2NC(=O)Nc2ccccc2)c(F)c1 | C57BL/6 mouse | plasma | oral | 3 mg/kg | 2 h |  | 84 nM |
| CC(C)Oc1cccc(-c2cnc(N3CCC(C(N)=O)CC3)s2)c1 | male Swiss mouse | plasma | oral | 30 mg/kg | 24 h | single dose | 20.6 ng/mL |
| CC(C)CN(C[C@@H](O)[C@H](Cc1ccccc1)NC(=O)O[C@H]1CO[C@H]2OCC[C@H]21)S(=O)(=O)c1ccc(N)cc1 | BALB/c mouse | plasma | intravenous | 25 mg/kg | 6 h |  | 119 ng/mL |
